Results: ChEMBL document CHEMBL1122413, “Chloralanyl and propargylglycyl dipeptides. Suicide substrate containing antibacterials” (1983)

Key:
[1] = system: Staphylococcus epidermidis; assay: Minimum inhibitory concentration against Staphylococcus epidermidis; assay type: functional
Method in brief: (§1)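 Agar dilution on defined peptide susceptibility medium with peptide in serial twofold dilutions. Strains subcultured on blood or chocolate agar. Inoculum from overnight culture in liquid peptide medium, diluted to approx 1×10^7 cfu/mL, applied by Steers replicator. Plates incubated overnight at 37 °C. MIC taken as lowest concentration permitting fewer than ten colonies at 16–18 h.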

Serratia marcescens = assay: Minimum inhibitory concentration against Serratia marcescens; assay type: functional; method in brief: as §1
Klebsiella aerogenes = assay: Minimum inhibitory concentration against Enterobacter aerogenes; assay type: functional; method in brief: as §1
Enterococcus faecalis = assay: Minimum inhibitory concentration against Streptococcus faecalis; assay type: functional; method in brief: as §1
Klebsiella pneumoniae = assay: Minimum inhibitory concentration against Klebsiella pneumoniae; assay type: functional; method in brief: as §1
Streptococcus pyogenes = assay: Minimum inhibitory concentration against Streptococcus pyogenes; assay type: functional
Method in brief: (§2)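 Agar dilution on defined peptide susceptibility medium with hemin (25 μg/mL), NAD (25 μg/mL) and Isovitalex (1%) added, peptide in serial twofold dilutions. Colonies from overnight chocolate or blood agar resuspended in liquid peptide medium to 10⁸ cfu/mL, applied by Steers replicator. Incubation overnight at 37 °C under 7% CO₂. MIC: lowest concentration giving fewer than ten colonies at 16–18 h.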

Pseudomonas aeruginosa = assay: Minimum inhibitory concentration against Pseudomonas aeruginosa; assay type: functional; method in brief: as §1
Shigella flexneri = assay: Minimum inhibitory concentration against Shigella flexneri; assay type: functional; method in brief: as §1
Proteus mirabilis = assay: Minimum inhibitory concentration against Proteus mirabilis; assay type: functional; method in brief: as §1
Morganella morganii = assay: Minimum inhibitory concentration against Morganella morganii; assay type: functional; method in brief: as §1
Haemophilus influenzae = assay: Minimum inhibitory concentration against Hemophilus influenzae; assay type: functional; method in brief: as §2
Enterobacter cloacae = assay: Minimum inhibitory concentration against Enterobacter cloacae; assay type: functional; method in brief: as §1
Staphylococcus aureus = assay: Minimum inhibitory concentration against Staphylococcus aureus; assay type: functional; method in brief: as §1
Streptococcus agalactiae = assay: Minimum inhibitory concentration against Streptococcus agalactiae; assay type: functional; method in brief: as §2
Escherichia coli = assay: Minimum inhibitory concentration against Escherichia coli; assay type: functional; method in brief: as §1
Salmonella typhimurium = assay: Minimum inhibitory concentration against Salmonella Typhimurium; assay type: functional, Salmonella enterica subsp. enterica serovar Typhimurium; settings: Salmonella enterica; method in brief: as §1

Measured: MIC

CCC[C@H](N)C(=O)N[C@@H](CCl)C(=O)O.O=C(O)C(F)(F)F
> 100 µg/mL: Serratia marcescens | Klebsiella aerogenes | Klebsiella pneumoniae | Streptococcus pyogenes | Pseudomonas aeruginosa | Shigella flexneri | Salmonella typhimurium
0.78 µg/mL: Haemophilus influenzae
1.56 µg/mL: Escherichia coli
6.25 µg/mL: Enterobacter cloacae
12.5 µg/mL: Proteus mirabilis
50 µg/mL: Morganella morganii
0.025 µg/mL: [1] | Staphylococcus aureus
0.39 µg/mL: Enterococcus faecalis
0.2 µg/mL: Streptococcus agalactiae

C#CCC(NC(=O)[C@H](N)CCl)C(=O)O.O=C(O)C(F)(F)F (some centres undefined)
> 100 µg/mL: [1] | Serratia marcescens | Klebsiella aerogenes | Enterococcus faecalis | Klebsiella pneumoniae | Streptococcus pyogenes | Pseudomonas aeruginosa | Shigella flexneri | Proteus mirabilis | Morganella morganii | Haemophilus influenzae | Enterobacter cloacae | Staphylococcus aureus | Streptococcus agalactiae | Escherichia coli | Salmonella typhimurium

C#CC[C@H](N)C(=O)N[C@@H](C)C(=O)O.O=C(O)C(F)(F)F
> 100 µg/mL: Serratia marcescens | Klebsiella aerogenes | Enterococcus faecalis | Klebsiella pneumoniae | Streptococcus pyogenes | Pseudomonas aeruginosa | Shigella flexneri | Proteus mirabilis | Morganella morganii | Haemophilus influenzae | Enterobacter cloacae | Staphylococcus aureus | Streptococcus agalactiae | Escherichia coli | Salmonella typhimurium
1.56 µg/mL: [1]

C#CCC(N)C(=O)N[C@@H](C)C(=O)O.O=C(O)C(F)(F)F (some centres undefined)
50 µg/mL: Staphylococcus aureus
> 100 µg/mL: Serratia marcescens | Klebsiella aerogenes | Enterococcus faecalis | Klebsiella pneumoniae | Streptococcus pyogenes | Pseudomonas aeruginosa | Shigella flexneri | Proteus mirabilis | Morganella morganii | Haemophilus influenzae | Enterobacter cloacae | Streptococcus agalactiae | Escherichia coli | Salmonella typhimurium
3.12 µg/mL: [1]

C[C@H](N)C(=O)N[C@H](CCl)C(=O)O.O=C(O)C(F)(F)F
> 100 µg/mL: [1] | Serratia marcescens | Klebsiella aerogenes | Enterococcus faecalis | Klebsiella pneumoniae | Streptococcus pyogenes | Pseudomonas aeruginosa | Shigella flexneri | Proteus mirabilis | Morganella morganii | Haemophilus influenzae | Enterobacter cloacae | Staphylococcus aureus | Streptococcus agalactiae | Escherichia coli | Salmonella typhimurium

C[C@@H](N)C(=O)N[C@H](CCl)C(=O)O.O=C(O)C(F)(F)F
> 100 µg/mL: [1] | Serratia marcescens | Klebsiella aerogenes | Enterococcus faecalis | Klebsiella pneumoniae | Streptococcus pyogenes | Pseudomonas aeruginosa | Shigella flexneri | Proteus mirabilis | Morganella morganii | Haemophilus influenzae | Enterobacter cloacae | Staphylococcus aureus | Streptococcus agalactiae | Escherichia coli | Salmonella typhimurium

C#CC[C@@H](NC(=O)[C@H](N)CCl)C(=O)O.O=C(O)C(F)(F)F
> 100 µg/mL: [1] | Serratia marcescens | Klebsiella aerogenes | Enterococcus faecalis | Klebsiella pneumoniae | Streptococcus pyogenes | Pseudomonas aeruginosa | Shigella flexneri | Proteus mirabilis | Morganella morganii | Haemophilus influenzae | Enterobacter cloacae | Staphylococcus aureus | Streptococcus agalactiae | Escherichia coli | Salmonella typhimurium

C#CC[C@H](N)C(=O)O
> 100 µg/mL: [1] | Serratia marcescens | Klebsiella aerogenes | Enterococcus faecalis | Klebsiella pneumoniae | Streptococcus pyogenes | Pseudomonas aeruginosa | Shigella flexneri | Proteus mirabilis | Morganella morganii | Haemophilus influenzae | Enterobacter cloacae | Staphylococcus aureus | Streptococcus agalactiae | Escherichia coli | Salmonella typhimurium

C#CC[C@@H](N)C(=O)O
50 µg/mL: Staphylococcus aureus
> 100 µg/mL: [1] | Serratia marcescens | Klebsiella aerogenes | Enterococcus faecalis | Klebsiella pneumoniae | Streptococcus pyogenes | Pseudomonas aeruginosa | Shigella flexneri | Proteus mirabilis | Morganella morganii | Haemophilus influenzae | Enterobacter cloacae | Streptococcus agalactiae | Escherichia coli | Salmonella typhimurium
